According to ChEMBL document CHEMBL4406880, “Design, synthesis, and bioactivity of dihydropyrimidine derivatives as kinesin spindle protein inhibitors” (Bioorg Med Chem, 2019):

Legend:
Format in all cases: functional
K562 = assay: Growth inhibition of human K562 cells assessed as growth percentage at 10 uM incubated for 48 hrs by sulforhodamine B assay relative to control; details: K562, 48 h, read-out: Activity
Outline: (§1)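 NCI-60 one-dose screen. Cells in RPMI 1640 with 5% FBS and 2 mM L-glutamine, seeded at 5,000–40,000 cells/well according to doubling time, and preincubated overnight at 37 °C, 5% CO2. A time-zero plate was TCA-fixed at drug addition. Compound from DMSO stock, final 10 µM, 48 h; DMSO vehicle controls. Fixation with TCA, 10% final (16% for suspension cells). SRB stain, Tris solubilization, A515. Result given as % growth versus untreated cells.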

CAKI-1 = assay: Growth inhibition of human Caki1 cells assessed as growth percentage at 10 uM incubated for 48 hrs by sulforhodamine B assay relative to control; details: CAKI-1, 48 h, read-out: Activity
Outline: (§2)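 NCI-60 one-dose screen: cells in RPMI 1640 with 5% FBS and 2 mM L-glutamine, plated at 5,000–40,000 cells/well and preincubated 24 h at 37 °C, 5% CO2. Compound is added from a DMSO stock to a final 10 µM and incubated 48 h. Cells are TCA-fixed and stained with sulforhodamine B, read at 515 nm. Output is % growth versus untreated control, with a time-zero plate.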

Hs-578T = assay: Growth inhibition of human Hs 578T cells assessed as growth percentage at 10 uM incubated for 48 hrs by sulforhodamine B assay relative to control; details: read-out: Activity; outline: as §1
IGROV-1 = assay: Growth inhibition of human IGROV1 cells assessed as growth percentage at 10 uM incubated for 48 hrs by sulforhodamine B assay relative to control; details: IGROV-1, 48 h, read-out: Activity; outline: as §1
UO-31 = assay: Growth inhibition of human UO31 cells assessed as growth percentage at 10 uM incubated for 48 hrs by sulforhodamine B assay relative to control; details: UO-31, 48 h, read-out: Activity
Outline: (§3)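 NCI-60 single-dose screen. Cells were grown in RPMI 1640 with 5% FBS and 2 mM L-glutamine and plated at 5,000–40,000 cells/well. After an overnight preincubation at 37 °C in 5% CO2, compound was added at a final 10 µM from a DMSO stock, with DMSO/PBS controls. After 48 h, cells were TCA-fixed and stained with 0.4% SRB, and absorbance was read at 515 nm. Growth is given as a percentage of untreated control.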

SW-620 = assay: Growth inhibition of human SW620 cells assessed as growth percentage at 10 uM incubated for 48 hrs by sulforhodamine B assay relative to control; details: SW-620, 48 h, read-out: Activity; outline: as §3
HL-60(TB) = assay: Growth inhibition of human HL-60(TB) cells assessed as growth percentage at 10 uM incubated for 48 hrs by sulforhodamine B assay relative to control; details: HL-60, 48 h, read-out: Activity
Outline: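 NCI-60 single-dose screen. Cells in RPMI 1640 with 5% FBS and 2 mM L-glutamine are plated at 5,000–40,000 cells/well and preincubated overnight at 37 °C, 5% CO2. Compound is added from a DMSO stock at 10 µM final for 48 h. Cells are TCA-fixed (suspension cells 16% final) and stained with SRB. Absorbance is read at 515 nm, and percentage growth is calculated against untreated controls with a time-zero plate.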

MCF7 = assay: Growth inhibition of human MCF7 cells assessed as growth percentage at 10 uM incubated for 48 hrs by sulforhodamine B assay relative to control; details: MCF7, 48 h, read-out: Activity; outline: as §1
NCI-H226 = assay: Growth inhibition of human NCI-H226 cells assessed as growth percentage at 10 uM incubated for 48 hrs by sulforhodamine B assay relative to control; details: NCI-H226, 48 h, read-out: Activity; outline: as §1
A549 = assay: Growth inhibition of human A549/ATCC cells assessed as growth percentage at 10 uM incubated for 48 hrs by sulforhodamine B assay relative to control; details: A549, 48 h, read-out: Activity; outline: as §2
U-251 = assay: Growth inhibition of human U251 cells assessed as growth percentage at 10 uM incubated for 48 hrs by sulforhodamine B assay relative to control; details: U-251, 48 h, read-out: Activity; outline: as §3
MOLT-4 = assay: Growth inhibition of human MOLT4 cells assessed as growth percentage at 10 uM incubated for 48 hrs by sulforhodamine B assay relative to control; details: MOLT-4, 48 h, read-out: Activity; outline: as §1
SK-MEL-5 = assay: Growth inhibition of human SK-MEL-5 cells assessed as growth percentage at 10 uM incubated for 48 hrs by sulforhodamine B assay relative to control; details: SK-MEL-5, 48 h, read-out: Activity; outline: as §3
CCRF-CEM = assay: Growth inhibition of human CCRF-CEM cells assessed as growth percentage at 10 uM incubated for 48 hrs by sulforhodamine B assay relative to control; details: read-out: Activity; outline: as §2
SNB-75 = assay: Growth inhibition of human SNB75 cells assessed as growth percentage at 10 uM incubated for 48 hrs by sulforhodamine B assay relative to control; details: SNB-75, 48 h, read-out: Activity; outline: as §3
M14 = assay: Growth inhibition of human M14 cells assessed as growth percentage at 10 uM incubated for 48 hrs by sulforhodamine B assay relative to control; details: M14, 48 h, read-out: Activity; outline: as §1
HT-29 = assay: Growth inhibition of human HT-29 cells assessed as growth percentage at 10 uM incubated for 48 hrs by sulforhodamine B assay relative to control; details: HT-29, 48 h, read-out: Activity; outline: as §1
MDA-MB-468 = assay: Growth inhibition of human MDA-MB-468 cells assessed as growth percentage at 10 uM incubated for 48 hrs by sulforhodamine B assay relative to control; details: MDA-MB-468, 48 h, read-out: Activity; outline: as §1
PC-3 = assay: Growth inhibition of human PC3 cells assessed as growth percentage at 10 uM incubated for 48 hrs by sulforhodamine B assay relative to control; details: PC-3, 48 h, read-out: Activity; outline: as §3
MDA-MB-435 = assay: Growth inhibition of human MDA-MB-435 cells assessed as growth percentage at 10 uM incubated for 48 hrs by sulforhodamine B assay relative to control; details: MDA-MB-435, 48 h, read-out: Activity; outline: as §1
SF-539 = assay: Growth inhibition of human SF539 cells assessed as growth percentage at 10 uM incubated for 48 hrs by sulforhodamine B assay relative to control; details: SF-539, 48 h, read-out: Activity; outline: as §3
COLO 205 = assay: Growth inhibition of human COLO205 cells assessed as growth percentage at 10 uM incubated for 48 hrs by sulforhodamine B assay relative to control; details: COLO 205, 48 h, read-out: Activity; outline: as §2
HCT-116 = assay: Growth inhibition of human HCT116 cells assessed as growth percentage at 10 uM incubated for 48 hrs by sulforhodamine B assay relative to control; details: HCT-116, 48 h, read-out: Activity; outline: as §2
TK-10 = assay: Growth inhibition of human TK10 cells assessed as growth percentage at 10 uM incubated for 48 hrs by sulforhodamine B assay relative to control; details: TK-10, 48 h, read-out: Activity; outline: as §3

Row | SMILES | growth at 10 µM (K562) [%] | growth at 10 µM (CAKI-1) [%] | growth at 10 µM (Hs-578T) [%] | growth at 10 µM (IGROV-1) [%] | growth at 10 µM (UO-31) [%] | growth at 10 µM (SW-620) [%] | growth at 10 µM (HL-60(TB)) [%] | growth at 10 µM (MCF7) [%] | growth at 10 µM (NCI-H226) [%] | growth at 10 µM (A549) [%] | growth at 10 µM (U-251) [%] | growth at 10 µM (MOLT-4) [%] | growth at 10 µM (SK-MEL-5) [%] | growth at 10 µM (CCRF-CEM) [%] | growth at 10 µM (SNB-75) [%] | growth at 10 µM (M14) [%] | growth at 10 µM (HT-29) [%] | growth at 10 µM (MDA-MB-468) [%] | growth at 10 µM (PC-3) [%] | growth at 10 µM (MDA-MB-435) [%] | other results
1 | CC(=O)C1=C(C)Nc2nc3ccccc3n2C1c1ccc2c(c1)OCO2 (racemic) | 82.9 | 88.3 | 99.8 | 106 | 89.3 | 104 | 98.4 | 96.4 | 103 | 99 | 95.7 | 102 | 102 | 94.8 | 88.2 | 105 | 105 | 109 | 92.8 | 93.1 | growth at 10 µM (SF-539): 99.7%; growth at 10 µM (COLO 205): 114%; growth at 10 µM (HCT-116): 98.9%; growth at 10 µM (TK-10): 104%
2 | CC1=C(C(=O)OCC(C)C)C(c2ccc3c(c2)OCO3)NC(=S)N1 (racemic) | 90.7 | 86.6 | 101 | 97.9 | 89.4 | 115 | 101 | 98.6 | 97.1 | 99 | 97.4 | 89.1 | 92.5 | 101 | 94.1 | 120 | 106 | 94.6 | 84.4 | 103 | growth at 10 µM (SF-539): 109%; growth at 10 µM (COLO 205): 123%; growth at 10 µM (HCT-116): 101%; growth at 10 µM (TK-10): 101%
3 | CC1=C(C(=O)OC(C)C)C(c2ccc3c(c2)OCO3)NC(=S)N1 (racemic) | 107 | 93.8 | 97.3 | 99.9 | 84.5 | 107 | 105 | 98.7 | 84.1 | 104 | 102 | 110 | 98.5 | 105 | 95.2 | 99 | 103 | 115 | 86 | 106 | growth at 10 µM (SF-539): 98.9%; growth at 10 µM (COLO 205): 123%; growth at 10 µM (HCT-116): 95.6%; growth at 10 µM (TK-10): 98%
4 | O=C1C2=C(NC(=S)NC2c2ccc3c(c2)OCO3)c2ccccc21 (racemic) | 103 | 87.4 | 96.8 | 104 | 77 | 95.2 | 99.7 | 96.8 | 92.6 | 107 | 97.8 | 104 | 101 | 108 | 81 | 110 | 108 | 108 | 96.3 | 107 | growth at 10 µM (SF-539): 105%; growth at 10 µM (COLO 205): 113%; growth at 10 µM (HCT-116): 110%; growth at 10 µM (TK-10): 102%
5 | CC(=O)N1C(=S)NC(C)=C(C(=O)OC(C)C)C1c1ccc2c(c1)OCO2 (racemic) | 83.2 | 97.2 | 98 | 106 | 91.3 | 102 | 99.3 | 97.2 | 94.8 | 99.4 | 92.6 | 95.2 | 100 | 81.5 | 97.2 | 96.8 | 105 | 104 | 87.2 | 102 | growth at 10 µM (SF-539): 98.2%; growth at 10 µM (COLO 205): 99.5%; growth at 10 µM (HCT-116): 93.8%; growth at 10 µM (TK-10): 103%
